According to ChEMBL document CHEMBL4028805, “Phenylthiazole Antibacterial Agents Targeting Cell Wall Synthesis Exhibit Potent Activity in Vitro and in Vivo against Vancomycin-Resistant Enterococci” (J Med Chem, 2017):
In brackets after ≈: the same amount, converted by molar mass. Activity calls are given as the source filed them.

Columns and labels:
Acinetobacter baumannii [1] = assay: Antibacterial activity against Acinetobacter baumanii ATCC 19606 after 18 to 22 hrs in absence of colistin by broth microdilution method; format: functional; conditions: ATCC 19606 = CIP 70.34 = JCM 6841
Procedure, shortened: (§1)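 Broth microdilution per CLSI guidelines. Gram-negatives grown in TSB. Each strain tested alone and again with colistin at ¼ × MIC to permeabilize the outer membrane. Plates incubated at 37 °C for 18–22 h. MIC read as the lowest concentration showing no visible growth.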

Escherichia coli [2] = assay: Antibacterial activity against Escherichia coli O157:H7 ATCC 35150 after 18 to 22 hrs in absence of colistin by broth microdilution method; format: functional
Enterobacter cloacae [3] = assay: Antibacterial activity against Enterobacter cloacae BAA-1154 after 18 to 22 hrs in absence of colistin by broth microdilution method; format: functional
Klebsiella pneumoniae [4] = assay: Antibacterial activity against Klebsiella pneumoniae BAA-1706 after 18 to 22 hrs in absence of colistin by broth microdilution method; format: functional
Pseudomonas aeruginosa [5] = assay: Antibacterial activity against Pseudomonas aeruginosa ATCC 15442 after 18 to 22 hrs in absence of colistin by broth microdilution method; format: functional
Escherichia coli [6] = assay: Antibacterial activity against Escherichia coli 1411 harboring delta-acrAB after 18 to 22 hrs in absence of colistin by broth microdilution method; format: functional
Enterococcus faecium [7] = assay: Antibacterial activity against vancomycin-resistant Enterococcus faecium ATCC 700221 after 18 to 22 hrs in absence of colistin by broth microdilution method; format: functional
Acinetobacter baumannii [8] = assay: Antibacterial activity against Acinetobacter baumanii ATCC 19606 after 18 to 22 hrs in presence of 1/4 times MIC colistin by broth microdilution method; format: functional; conditions: ATCC 19606 = CIP 70.34 = JCM 6841; procedure, shortened: as §1
Escherichia coli [9] = assay: Antibacterial activity against Escherichia coli O157:H7 ATCC 35150 after 18 to 22 hrs in presence of 1/4 times MIC colistin by broth microdilution method; format: functional
Enterobacter cloacae [10] = assay: Antibacterial activity against Enterobacter cloacae BAA-1154 after 18 to 22 hrs in presence of 1/4 times MIC colistin by broth microdilution method; format: functional; procedure, shortened: as §1
Klebsiella pneumoniae [11] = assay: Antibacterial activity against Klebsiella pneumoniae BAA-1706 after 18 to 22 hrs in presence of 1/4 times MIC colistin by broth microdilution method; format: functional; procedure, shortened: as §1
Pseudomonas aeruginosa [12] = assay: Antibacterial activity against Pseudomonas aeruginosa ATCC 15442 after 18 to 22 hrs in presence of 1/4 times MIC colistin by broth microdilution method; format: functional; procedure, shortened: as §1
Staphylococcus aureus = assay: Antibacterial against Methicillin-Resistant Staphylococcus aureus after 18 to 20 hrs by broth microdilution method; format: functional
Enterococcus faecium [13] = assay: Antibacterial activity against Enterococcus faecium clinical isolates after 18 to 22 hrs by broth microdilution method; format: functional
Procedure, shortened: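 Enterococcus faecium grown in BHI. MIC by CLSI broth microdilution, 37 °C for 18–22 h. Lowest concentration with no visible growth taken as MIC, reported as MIC50 across the isolates.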

Enterococcus faecalis [14] = assay: Antibacterial activity against Enterococcus faecalis clinical isolates after 18 to 22 hrs by broth microdilution method; format: functional
Procedure, shortened: (§2)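 CLSI broth microdilution against panels of enterococcal isolates. E. faecalis grown in TSB, E. faecium in BHI, 37 °C for 18–22 h. MIC is the lowest concentration without visible growth. MIC50 is the value inhibiting 50% of isolates in each group.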

Enterococcus faecalis [15] = assay: Antibacterial activity against vancomycin-resistant Enterococcus faecalis clinical isolates after 18 to 22 hrs by broth microdilution method; format: functional; procedure, shortened: as §2
Enterococcus faecium [16] = assay: Bactericidal activity against Vancomycin-resistant Enterococcus faecium clinical isolates after 18 to 22 hrs by broth microdilution method; format: functional
Procedure, shortened: (§3)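 MBC follows the broth microdilution MIC. 5 μL aliquots spotted onto TSA (E. faecalis) or BHI agar (E. faecium), incubated 37 °C for 18–22 h. MBC is the concentration giving >99% reduction in bacterial count. MBC50 is the value for 50% of isolates.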

Enterococcus faecium [17] = assay: Bactericidal activity against Enterococcus faecium after 18 to 22 hrs by broth microdilution method; format: functional
Procedure, shortened: (§4)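 MBC determined after the broth microdilution MIC. 5 μL aliquots plated onto TSA (E. faecalis) or BHI agar (E. faecium) and incubated at 37 °C for 18–22 h. MBC is the concentration giving >99% reduction in cell count, reported as MBC50.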

Enterococcus faecalis [18] = assay: Bactericidal activity against Enterococcus faecalis clinical isolates after 18 to 22 hrs by broth microdilution method; format: functional; procedure, shortened: as §4
Enterococcus faecalis [19] = assay: Bactericidal activity against vancomycin-resistant Enterococcus faecalis clinical isolates after 18 to 22 hrs by broth microdilution method; format: functional; procedure, shortened: as §3
Enterococcus faecalis [20] = assay: Bactericidal activity against vancomycin-resistant Enterococcus faecalis HM-201 at 4 times MIC after 2 hrs by time-kill assay; format: functional
Procedure, shortened: (§5)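 Late-log cells diluted to ~5 × 10^6 CFU/mL and exposed in triplicate to 4 × MIC, in TSB (E. faecalis HM-201) or BHI (E. faecium ATCC 700221) at 37 °C. Sampled at 0, 2, 4, 6, 8, 10, 12 and 24 h, diluted serially in PBS and plated on TSA or BHI agar. CFU/mL counted after 18–22 h. DMSO served as negative control.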

Enterococcus faecium [21] = assay: Bactericidal activity against vancomycin-resistant Enterococcus faecium ATCC 700221 at 4 times MIC after 4 hrs by time-kill assay; format: functional; procedure, shortened: as §5
HRT-18 cell line [22] = assay: Cytotoxicity against human HRT18 cells assessed as reduction in cell viability up to 40 ug/ml after 2 hrs by MTS assay; format: cell-based; conditions: hrt-18, 2 h
Procedure, shortened: (§6)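 HRT-18 cells maintained in RPMI-1640 with 10% fetal horse serum at 37 °C, 5% CO2. Exposed to 5, 10, 20 or 40 μg/mL for 2 or 24 h, then MTS added and absorbance read at 490 nm. Viability expressed relative to untreated cells, n ≥ 3, one-way ANOVA with Dunnett's test.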

HRT-18 cell line [23] = assay: Cytotoxicity against human HRT18 cells assessed as reduction in cell viability at 20 ug/ml after 24 hrs by MTS assay; format: cell-based; conditions: hrt-18, 24 h; procedure, shortened: as §6
HRT-18 cell line [24] = assay: Cytotoxicity against human HRT18 cells assessed as reduction in cell viability at 40 ug/ml after 24 hrs by MTS assay; format: cell-based; conditions: hrt-18, 24 h; procedure, shortened: as §6
Enterococcus faecalis [25] = assay: Antibacterial activity against Enterococcus faecalis ATCC 31975 at 4 to 8 times MIC after 48 hrs by broth microdillution method; format: functional
Procedure, shortened: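 Single-step resistance selection. Cultures of 5 × 10^8 to 5 × 10^10 CFU/mL spread on TSA containing compound at 2×, 4× or 8× MIC and incubated aerobically at 37 °C for 48 h. Colony MICs rechecked by broth microdilution. Frequency calculated as resistant colonies per inoculum.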

Enterococcus faecalis [26] = assay: Antibacterial activity against vancomycin-resistant Enterococcus faecalis ATCC 51299 assessed as ratio of MIC after and before 6 serial passages measured after 18 hrs by broth microdillution method; format: functional
Procedure, shortened: (§7)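 Multi-step selection over 14 passages in two weeks. McFarland 0.5 inoculum diluted 1:300 in TSB (E. faecalis) or BHI (E. faecium) to 1 × 10^5 CFU/mL. Each passage reinoculated at ~5 × 10^5 CFU/mL from the sub-inhibitory well of the previous plate. Compounds serially diluted in triplicate, incubated ≥18 h at 37 °C, MIC read visually. Resistance defined as >4-fold MIC rise.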

Enterococcus faecium [27] = assay: Antibacterial activity against vancomycin-resistant Enterococcus faecium ATCC HM-968 after 14 serial passages measured after 18 hrs by broth microdillution method; format: functional; procedure, shortened: as §7
Enterococcus faecalis [28] = assay: Synergistic antimicrobial activity against Enterococcus faecalis ATCC 49532 after 20 hrs in presence of ciprofloxacin by checkerboard assay; format: functional
Procedure, shortened: (§8)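 Checkerboard in TSB with a starting inoculum of 1×10^5 CFU/mL. Compound and antibiotic diluted from 2× or 4× MIC along perpendicular axes. Incubated 20 h at 37 °C. ΣFIC calculated: ≤0.5 synergy, >0.5 to <2 additive, 2–4 indifference, >4 antagonism.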

Enterococcus faecalis [29] = assay: Synergistic antimicrobial activity against Enterococcus faecalis ATCC 49533 after 20 hrs in presence of ciprofloxacin by checkerboard assay; format: functional; procedure, shortened: as §8
[30] = Toxicity in Caenorhabditis elegans AU37 assessed as worm survival at 20 ug/ml after 24 hrs by microscopic analysis; conditions: AU37, caenorhabditis elegans
Procedure, shortened: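 Adult C. elegans AU37, 15–20 per well, exposed in triplicate to 10 or 20 μg/mL, with sterile water as negative control. Viability checked by microscopy. Result reported as percent viable worms after 24 h exposure.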

Enterococcus faecalis [31] = assay: Antibacterial activity against vancomycin-resistant Enterococcus faecalis HM-201 infected in Caenorhabditis elegans AU37 assessed as reduction in bacterial burden at 20 ug/ml after 18 hrs by CFU-based […] analysis relative to control; format: functional; design: scale not given: the % may be the effect or the level left
Procedure, shortened: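 C. elegans AU37 adults infected on an E. faecalis HM-201 lawn for 2 h, washed in M9, 20–25 worms per well. Treated in triplicate with 20 μg/mL, with water as negative control. Worms washed, lysed with silicon carbide by vortexing, diluted serially and plated on TSA with 50 μg/mL gentamicin. CFU counted after 18 h at 37 °C and expressed as % reduction versus untreated worms.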

Compound: CCCCC#Cc1ccc(-c2nc(C)c(/C(C)=N/NC(=N)N)s2)cc1
- MIC (Acinetobacter baumannii [1]): 8 µg/mL (≈ 22.6 µM)
- MIC (Escherichia coli [2]): > 128 µg/mL
- MIC (Enterobacter cloacae [3]): > 128 µg/mL
- MIC (Klebsiella pneumoniae [4]): > 128 µg/mL
- MIC (Pseudomonas aeruginosa [5]): > 128 µg/mL
- MIC (Escherichia coli [6]): 8 µg/mL (≈ 22.6 µM)
- MIC (Enterococcus faecium [7]): 0.5 µg/mL (≈ 1.41 µM)
- MIC (Acinetobacter baumannii [8]): 1 µg/mL
- MIC (Escherichia coli [9]): 1 µg/mL
- MIC (Enterobacter cloacae [10]): 1 µg/mL
- MIC (Klebsiella pneumoniae [11]): 1 µg/mL
- MIC (Pseudomonas aeruginosa [12]): 1 µg/mL
- MIC (Staphylococcus aureus): 1.3 to 5.6 µg/mL (≈ 3.68 to 15.8 µM)
- MIC50 (Enterococcus faecium [13]): 4 µg/mL (≈ 11.3 µM)
- MIC50 (Enterococcus faecalis [14]): 8 µg/mL (≈ 22.6 µM)
- MIC50 (Enterococcus faecalis [15]): 4 µg/mL (≈ 11.3 µM)
- MBC50 (Enterococcus faecium [16]): 4 µg/mL (≈ 11.3 µM)
- MBC50 (Enterococcus faecium [17]): 4 µg/mL (≈ 11.3 µM)
- MBC50 (Enterococcus faecalis [18]): 8 µg/mL (≈ 22.6 µM)
- MBC50 (Enterococcus faecalis [19]): 4 µg/mL (≈ 11.3 µM)
- Activity (Enterococcus faecalis [20]): Active
- Activity (Enterococcus faecium [21]): Active
- Activity (HRT-18 cell line [22]): Non-Toxic
- Activity (HRT-18 cell line [23]): Non-Toxic
- Activity (HRT-18 cell line [24]): Toxic
- Activity (Enterococcus faecalis [25]): Active
- Ratio (Enterococcus faecalis [26]): 1
- Activity (Enterococcus faecium [27]): Active
- fractional inhibitory concentration index (FICI) (Enterococcus faecalis [28]): 0.63 - 1
- fractional inhibitory concentration index (FICI) (Enterococcus faecalis [29]): 0.63 - 1
- survival at 24 h, 20 ug/ml [30]: 90%
- Activity (Enterococcus faecalis [31]): 94%
